Reference: PMC7111758 (Tetrahedron, 2019)

Legend:
[1] = tested on: human cytomegalovirus (HCMV) strain AD-169; assay: Antiviral assay, virus-induced cytopathic effect in HEL cells, HCMV AD-169; assay type: cell-based; conditions: HCMV replication; compared with reference drug ganciclovir
[2] = tested on: human cytomegalovirus (HCMV) strain Davis; assay: Antiviral assay, virus-induced cytopathic effect in HEL cells, HCMV Davis; assay type: cell-based; conditions: Human betaherpesvirus 5, HEL, read-out: Antiviral activity - EC50 HCMV Davis
[3] = tested on: varicella-zoster virus (VZV) strain Oka (TK+); assay: microbe, parasite or virus in culture; assay type: cell-based; conditions: Human alphaherpesvirus 3, HEL, read-out: Antiviral activity - EC50 VZV Oka (TK+)
[4] = tested on: herpes simplex virus type 2 (HSV-2) strain G; assay: Antiviral assay, virus-induced cytopathic effect in HEL cells, HSV-2 G; assay type: cell-based; conditions: Human alphaherpesvirus 2, HEL, read-out: Antiviral activity - EC50 HSV-2 G (TK+)
vaccinia virus (VACV) = assay: microbe, parasite or virus in culture; assay type: cell-based; conditions: for EC50: Orthopoxvirus vaccinia, HEL, read-out: Antiviral activity - EC50 VACV
adenovirus-2 = assay: Antiviral assay, virus-induced cytopathic effect, adenovirus-2; assay type: cell-based; conditions: for EC50: Human mastadenovirus C, read-out: Antiviral activity - EC50 Adeno-2
HEL cells = assay: Cytotoxicity, microscopically detectable alteration of cell morphology; assay type: cell-based, human; conditions: for Cytotoxicity MCC (minimum cytotoxic concentration): microscopically detectable alteration of cell morphology
[5] = Cytostatic activity, inhibition of HEL cell growth; assay type: cell-based; conditions: human, HEL cells
Method in brief: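 HEL cells seeded at 5 × 10^3 cells/well, allowed to proliferate 24 h, then given medium with different concentrations of test compound. After three days at 37 °C, cell number counted with a Coulter counter. CC50 is the concentration reducing proliferation by 50% relative to untreated control cell counts.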

Row | SMILES | EC50 against HCMV relative to ganciclovir [1] | EC50 [2] [µM] | EC50 [3] [µM] | EC50 [4] [µM] | activity against vaccinia virus (poxvirus) (vaccinia virus (VACV)) | EC50 (vaccinia virus (VACV)) [µM] | EC50 (adenovirus-2) [µM] | activity against adenoviruses (adenovirus-2; in words) | Cytotoxicity MCC (minimum cytotoxic concentration) (HEL cells) [µM] | cytotoxicity for HEL cells (HEL cells; no cytotoxicity up to the highest concentration tested) [µM] | CC50 at 3 days [5] [µM]
1 | CC(C)OP(=O)(CO[C@H](CF)Cn1cnc(N)nc1=O)OC(C)C [8a, Diisopropyl (S)-{[(1-(4-amino-2-oxo-1,3,5-triazin-1(2H)-yl)-3-fluoropropan-2-yl)oxy]methyl}phosphonate] | about three times higher | 7.9 ± 5.5 | 11.7 ± 4 | 17.5 ± 10.6 | inactive | > 100 | > 100 | inactive | >100 | > 100 | > 100
2 | CCOC(=O)C(C)NP(=O)(COC(CF)CN1CN2C=C(c3ccccc3)NC2=NC1=O)NC(C)C(=O)OCC (centres unmarked) [19a, Diethyl 2,2'-(((((1-fluoro-3-(2-oxo-7-phenyl-2,8-dihydroimidazo[1,2-a][1,3,5]triazin-3(4H)-yl)propan-2-yl)oxy)methyl)phosphoryl)bis(azanediyl))-dipropionate] |  | > 100 | > 100 | > 100 |  | > 100 | > 100 |  | >100 |  | 
3 | CCOC(=O)C(C)NP(=O)(COC(CF)CN1CN2C=C(c3ccc([N+](=O)[O-])cc3)NC2=NC1=O)NC(C)C(=O)OCC (centres unmarked) [19b, Diethyl 2,2'-(((((1-fluoro-3-(7-(4-nitrophenyl)-2-oxo-2,8-dihydroimidazo[1,2-a][1,3,5]triazin-3(4H)-yl)propan-2-yl)oxy)methyl)phosphoryl)bis(azanediyl))-dipropionate] |  | > 100 | > 100 | > 100 |  | > 100 | > 100 |  | >100 |  | 
4 | CCOC(=O)C(C)NP(=O)(COC(CF)CN1CN2C=C(c3ccc(OC)cc3)NC2=NC1=O)NC(C)C(=O)OCC (centres unmarked) [19c, Diethyl 2,2'-(((((1-fluoro-3-(7-(4-methoxyphenyl)-2-oxo-2,8-dihydroimidazo[1,2-a][1,3,5]triazin-3(4H)-yl)propan-2-yl)oxy)methyl)phosphoryl)bis(azanediyl))-dipropionate] |  | > 100 | > 100 | > 100 |  | > 100 | > 100 |  | >100 |  | 
5 | Nc1nc2c(ncn2COCCO)c(=O)[nH]1 [ACV, acyclovir, reference compound] |  |  |  | 0.21 ± 0.12 |  | > 250 |  |  | >440 |  | > 440
6 | O=c1[nH]c(=O)n([C@H]2C[C@H](O)[C@@H](CO)O2)cc1/C=C/Br [BVDU, brivudine, reference compound] |  |  | 0.023 ± 0.021 | 123 ± 26 |  | 11.3 ± 6.4 |  |  | >300 |  | > 300
7 | Nc1ccn(C[C@@H](CO)OCP(=O)(O)O)c(=O)n1 [CDV, cidofovir, reference compound] |  | 0.73 ± 0.31 |  | 1.3 ± 0.4 |  | 26 ± 12 | 8.3 ± 2.1 |  | >300 |  | > 300
8 | Nc1nc(O)c2ncn(COC(CO)CO)c2n1 [GCV, ganciclovir, reference compound] |  | 3 ± 2.7 |  | 0.03 |  | > 100 |  |  | >350 |  | > 350
9 | Nc1ncn(C[C@@H](CF)OCP(=O)(O)O)c(=O)n1 [compound 9, (S)-{[1-(4-Amino-2-oxo-1,3,5-triazin-1(2H)-yl)-3-fluoropropan-2-yl]oxymethyl}phosphonic acid] |  | > 100 | > 100 | > 100 |  | > 100 | > 100 |  | >100 |  | 
10 | NC1=NC(=O)N(C[C@@H](CF)OCP(=O)(O)O)CN1 [compound 13, (S)-1-[3-Fluoro-2-(phosphonomethoxy)propyl]-5,6-dihydro-5-azacytosine] |  | > 100 | > 100 | > 100 |  | > 100 | > 100 |  | >100 |  | 
11 | Nc1ncn(CC(O)C(F)(F)F)c(=O)n1 (centres unmarked) [compound 22, 4-Amino-1-(3,3,3-trifluoro-2-hydroxypropyl)-1,3,5-triazin-2(1H)-one] |  | 200 ± 17.8 | 40.6 ± 11.7 | 230 ± 29 |  | > 446 | 268 ± 178 |  | >446 |  | > 446
12 | CC(=O)O.NC1=NC(=O)N(CC(O)C(F)(F)F)CN1 (centres unmarked) [compound 23, 6-Amino-4-oxo-3-(3,3,3-trifluoro-2-hydroxypropyl)-1,2,3,4-tetrahydro-1,3,5-triazin-1-ium acetate] |  | > 100 | > 100 | > 100 |  | > 100 | > 100 |  | >100 |  | 
13 | Nc1ncn(CC(OCP(=O)(O)O)C(F)(F)F)c(=O)n1 (centres unmarked) [compound 25, {[(3-(4-Amino-2-oxo-1,3,5-triazin-1(2H)-yl)-1,1,1-trifluoropropan-2-yl)oxy]methyl}phosphonic acid] |  | > 100 | > 100 | > 100 |  | > 100 | > 100 |  | >100 |  | 
